Our source for the Iron mobilized, Growth inhibition and MIC values is ChEMBL document CHEMBL1126806, “Iron (III)-chelating resins. 3. Synthesis, iron (III)-chelating properties, and in vitro antibacterial activity of compounds containing 3-hydroxy-2-methyl-4(1H)-pyridinone ligands” (1993).

In brackets after ≈: the same amount, converted by molar mass.

Assay [1] concerns the target Lactotransferrin (Bos taurus) (UniProt P24627). Put plainly: Tested for iron mobilization from lactoferrin at physiological pH after 24 hours. Summed up: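 Lactoferrin fully iron(III)-saturated with FeCl3 in 0.1 M sodium bicarbonate overnight at room temperature (0.78 mM iron); 1.0 mL dialysed against 4 mL chelator (2 mM in 4× PBS) for 24 h at room temperature. Dialysate absorbance at 456 nm, converted by chelator–iron(III) calibration curves; protected derivatives measured after adding an unprotected chelator to the dialysate.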

Assay [2] has as its system Escherichia coli. The assay can be described thus: Tested for growth inhibition against Escherichia coli. Set-up: concentration or dose not given beside the values. Type of assay: functional. Summed up:
(§1)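 Broth growth assay in BHI medium; log-phase culture (24 h plate, 1 h then 2 h at 37 °C with shaking) added to tubes with derivative at 20 mM final, 37 °C for 7 h. Starting CFU/mL 2×10^5 (E. coli) or 5×10^5 (L. inocua). Standard plate counts; % inhibition = (ΔCFU 0–7 h control − ΔCFU 0–7 h test)/ΔCFU 0–7 h control.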

Assay [3] has as its system Escherichia coli. The assay can be described thus: Tested for minimum inhibitory concentration against Escherichia coli. It is filed as functional. In a few lines:
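Agar dilution on BHI agar with 2-fold dilutions; spots of 10^4–10^5 CFU applied by multipoint inoculator, 18 h at 37 °C, growth judged visually.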

In assay [4] the test system is Listeria innocua. The assay can be described thus: Tested for minimum inhibitory concentration against Listeria inocua. Type of assay: functional.
In assay [5] the test system is Listeria innocua. The assay can be described thus: Tested for growth inhibition against Listeria inocua. It is filed as functional. Set-up: concentration or dose not given beside the values. In a few lines:
as §1

Sequence of Lactotransferrin (Bos taurus) (P24627 whole entry): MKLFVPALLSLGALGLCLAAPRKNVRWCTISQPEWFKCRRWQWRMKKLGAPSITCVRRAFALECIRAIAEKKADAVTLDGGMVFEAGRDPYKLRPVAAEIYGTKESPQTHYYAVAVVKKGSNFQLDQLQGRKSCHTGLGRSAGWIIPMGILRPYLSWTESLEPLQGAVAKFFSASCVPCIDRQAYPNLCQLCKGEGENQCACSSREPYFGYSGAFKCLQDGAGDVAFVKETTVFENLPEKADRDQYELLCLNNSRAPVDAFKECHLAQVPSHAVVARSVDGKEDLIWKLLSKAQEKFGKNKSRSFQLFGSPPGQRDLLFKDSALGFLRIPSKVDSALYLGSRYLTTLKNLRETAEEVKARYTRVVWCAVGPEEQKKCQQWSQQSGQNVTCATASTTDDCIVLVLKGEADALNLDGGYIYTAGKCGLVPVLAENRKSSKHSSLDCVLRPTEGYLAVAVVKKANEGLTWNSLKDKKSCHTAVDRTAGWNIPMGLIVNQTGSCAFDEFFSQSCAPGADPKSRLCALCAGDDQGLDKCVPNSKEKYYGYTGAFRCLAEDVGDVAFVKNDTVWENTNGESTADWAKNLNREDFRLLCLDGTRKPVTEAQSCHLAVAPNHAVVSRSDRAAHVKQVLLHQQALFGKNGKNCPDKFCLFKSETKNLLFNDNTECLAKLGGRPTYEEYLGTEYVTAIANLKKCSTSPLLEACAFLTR

Compound `CCn1ccc(=O)c(OCc2ccccc2)c1C` registered an Iron mobilized in assay [1] of 2%. Moreover, the values for the Growth inhibition in assay [2] and in assay [5] were 53% and 72%, respectively. Further, the MIC in assay [3] and in assay [4] was 50 mM (≈ 12200 µg/mL) each time.

Compound `C=CC(=O)NCCn1ccc(=O)c(O)c1C` came in with an Iron mobilized in assay [1] of 62%. Also, the Growth inhibition worked out at 100% in assay [2] and 87% in assay [5]. Besides, the MIC – broadly, the least concentration at which growth counts as inhibited – in assay [3] came to 5 mM (≈ 1110 µg/mL); in assay [4], 25 mM (≈ 5560 µg/mL).

In turn, `CCn1ccc(=O)c(O)c1C` displayed an Iron mobilized in assay [1] of 71%. The values for the Growth inhibition in assay [2] and in assay [5] were 100% and 89%, respectively. Further, the results for the MIC in assay [3] and in assay [4] were 5 mM (≈ 766 µg/mL) and 25 mM (≈ 3830 µg/mL), respectively.

In assay [1], `Cc1c(OCc2ccccc2)c(=O)ccn1CCN` showed an Iron mobilized of 4%. Further, the Growth inhibition is given as 0% in assay [2] and 34% in assay [5]. Besides, the MIC in assay [3] and in assay [4] was 50 mM (≈ 12900 µg/mL) each time.

Turning to `Cc1c(O)c(=O)ccn1CCN`, in assay [1], the Iron mobilized came out at 60%. For the same compound, the Growth inhibition in assay [2] is on record as 100%; in assay [5], 93%. For the same compound, the values for the MIC in assay [3] and in assay [4] were 5 mM (≈ 841 µg/mL) and 25 mM (≈ 4200 µg/mL), respectively.

Take `C=C(C)C(=O)NCCn1ccc(=O)c(O)c1C`: in assay [1], the Iron mobilized is 63%. Also, the Growth inhibition in assay [2] is recorded as 100%; in assay [5], 90%. The MIC in assay [3] was found to be 5 mM (≈ 1180 µg/mL); in assay [4], 25 mM (≈ 5910 µg/mL).

In assay [1], `CCC(=O)NCCn1ccc(=O)c(O)c1C` returned an Iron mobilized of 61%. For the same compound, the figures for the Growth inhibition in assay [2] and in assay [5] were 100% and 86%, respectively. Further, the MIC in assay [3] stood at 5 mM (≈ 1120 µg/mL); in assay [4], 25 mM (≈ 5610 µg/mL).
